The source of these data is ChEMBL document CHEMBL3297645, “Discovery of TD-4306, a long-acting β2-agonist for the treatment of asthma and COPD” (Bioorg Med Chem Lett, 2014).

For series [1], the system named is Cavia porcellus. The experiment in a line: Bronchoprotection activity against acetylcholine-induced guinea pig bronchoconstriction model administered as nebulized dosing measured after 72 hrs. Type of series: functional, organism-based. The gist of the method: (§1)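 Guinea pigs received the compound by nebulizer, and testing took place 72 h after treatment. Pulmonary resistance was measured by head-out plethysmograph in anesthetized, spontaneously breathing animals. Bronchoconstriction was induced by increasing intravenous acetylcholine doses. The ACh dose doubling baseline resistance (PD2) was calculated.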

The target of series [2] is T1, Beta-2 adrenergic receptor (Homo sapiens, UniProt P07550). The experiment in a line: Agonist activity at human beta2 adrenergic receptor in human BEAS-2B cells by cAMP accumulation assay. It counts as functional, cell-based.
In series [3] the target is T1, Beta-2 adrenergic receptor. The experiment in a line: Agonist activity at human beta2 adrenergic receptor expressed in cells by cAMP accumulation assay. It counts as functional, cell-based. (In general: Cyclic AMP is a second messenger, typically raised through Gs and lowered through Gi signalling.)
For series [4], the species on record is Homo sapiens. The experiment in a line: Selectivity ratio of Ki for human beta1 adrenergic receptor to Ki for human beta2 adrenergic receptor. The gist of the method:
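Competition binding used [3H]dihydroalprenolol as tracer on plasma membranes from cells expressing recombinant human β1- or β2-adrenoceptors. Selectivity is the ratio β1 Ki/β2 Ki.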

In series [5] the target is T1, Beta-2 adrenergic receptor. The experiment in a line: Displacement of [3H]dihydroalprenolol from human beta2 adrenergic receptor expressing cell membrane by competition binding assay. Background: Displacement assays read how much labelled ligand stays bound in the presence of the test substance.
For series [6], the target named is Beta-3 adrenergic receptor (Homo sapiens, UniProt P13945). The experiment in a line: Agonist activity at human beta3 adrenergic receptor expressed in cells by cAMP accumulation assay. It counts as functional, cell-based. The essentials:
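cAMP accumulation read-out in a recombinant cell line heterologously expressing the human β3-adrenoceptor.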

For series [7], the target named is Beta-1 adrenergic receptor (Homo sapiens, UniProt P08588). The experiment in a line: Agonist activity at human beta1 adrenergic receptor expressed in cells by cAMP accumulation assay. It counts as functional, cell-based.
Series [8] deals with Cavia porcellus. The experiment in a line: Bronchoprotection activity against acetylcholine-induced guinea pig bronchoconstriction model at 1 to 100 ug/ml administered as nebulized dosing measured after 72 hrs. It counts as functional, organism-based. The essentials: as §1
Series [9] has as its system Cavia porcellus. The experiment in a line: Bronchoprotection activity against acetylcholine-induced guinea pig bronchoconstriction model at >= 30 ug/ml administered as nebulized dosing measured after 72 hrs. It counts as functional, organism-based. The gist of the method: as §1
Series [10] is described as follows: Clearance in dog. Type of series: ADME, organism-based, Canis lupus familiaris. Particulars: in vivo.
The species entered for series [11] is Homo sapiens. The experiment in a line: Inhibition of muscarinic receptor (unknown origin) at 1 uM.
Series [12] deals with T2, Muscarinic acetylcholine receptor M2 (Homo sapiens, UniProt P08172).
T2 sequence (P08172 whole entry): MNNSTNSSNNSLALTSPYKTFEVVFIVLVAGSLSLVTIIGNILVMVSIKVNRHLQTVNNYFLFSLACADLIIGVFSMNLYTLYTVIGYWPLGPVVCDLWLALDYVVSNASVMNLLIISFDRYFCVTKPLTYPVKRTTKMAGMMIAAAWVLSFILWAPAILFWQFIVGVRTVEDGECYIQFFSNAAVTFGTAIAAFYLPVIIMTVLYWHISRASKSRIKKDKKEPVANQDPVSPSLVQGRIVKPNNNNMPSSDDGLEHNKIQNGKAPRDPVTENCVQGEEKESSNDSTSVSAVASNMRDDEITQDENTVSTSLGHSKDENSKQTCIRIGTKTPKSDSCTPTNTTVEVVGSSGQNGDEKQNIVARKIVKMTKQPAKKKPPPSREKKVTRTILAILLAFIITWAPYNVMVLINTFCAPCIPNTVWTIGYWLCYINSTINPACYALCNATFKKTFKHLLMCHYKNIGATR
The experiment in a line: Inhibition of muscarinic acetylcholine receptor M2 (unknown origin).

Series [13] is described as follows: Clearance in rat. It counts as ADME, organism-based. Conditions: in vivo.
Series [14] is described as follows: Oral bioavailability in dog. Type of series: ADME, organism-based, Canis lupus familiaris. Particulars: in vivo.
In series [15] the target is hERG (KCNH2) (Homo sapiens, UniProt Q12809). The experiment in a line: Inhibition of human ERG at 40 nM.
Series [16] is described as follows: Oral bioavailability in rat. It counts as ADME, organism-based. Conditions: in vivo.
The nature of series [17]: Dissociation constant, pKa of the compound. It counts as physicochemical.

The source made the active and inactive calls. No cut-off for these calls is given here.

T1 sequence (P07550 whole entry): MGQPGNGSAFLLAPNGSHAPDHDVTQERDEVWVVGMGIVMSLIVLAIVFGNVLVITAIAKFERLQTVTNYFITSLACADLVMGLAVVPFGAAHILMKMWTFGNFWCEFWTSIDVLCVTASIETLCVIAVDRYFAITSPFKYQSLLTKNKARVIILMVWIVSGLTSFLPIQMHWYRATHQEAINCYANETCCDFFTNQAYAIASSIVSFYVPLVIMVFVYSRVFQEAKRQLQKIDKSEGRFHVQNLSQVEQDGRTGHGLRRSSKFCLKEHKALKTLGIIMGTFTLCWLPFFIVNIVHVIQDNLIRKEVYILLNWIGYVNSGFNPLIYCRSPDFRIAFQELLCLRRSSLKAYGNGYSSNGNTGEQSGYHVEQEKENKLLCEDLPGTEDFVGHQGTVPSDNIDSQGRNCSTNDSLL
Sequence of Beta-3 adrenergic receptor (P13945 whole entry): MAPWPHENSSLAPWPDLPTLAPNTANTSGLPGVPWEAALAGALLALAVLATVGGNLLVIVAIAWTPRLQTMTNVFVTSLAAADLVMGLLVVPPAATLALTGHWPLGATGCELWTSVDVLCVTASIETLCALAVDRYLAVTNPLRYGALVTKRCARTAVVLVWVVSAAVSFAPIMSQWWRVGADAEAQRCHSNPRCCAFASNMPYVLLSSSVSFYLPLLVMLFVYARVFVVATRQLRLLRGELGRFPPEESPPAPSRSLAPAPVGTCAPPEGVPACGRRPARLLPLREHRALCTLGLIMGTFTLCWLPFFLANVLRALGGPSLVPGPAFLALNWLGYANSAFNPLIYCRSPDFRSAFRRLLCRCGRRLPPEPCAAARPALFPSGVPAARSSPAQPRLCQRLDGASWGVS
Sequence of Beta-1 adrenergic receptor (P08588 whole entry): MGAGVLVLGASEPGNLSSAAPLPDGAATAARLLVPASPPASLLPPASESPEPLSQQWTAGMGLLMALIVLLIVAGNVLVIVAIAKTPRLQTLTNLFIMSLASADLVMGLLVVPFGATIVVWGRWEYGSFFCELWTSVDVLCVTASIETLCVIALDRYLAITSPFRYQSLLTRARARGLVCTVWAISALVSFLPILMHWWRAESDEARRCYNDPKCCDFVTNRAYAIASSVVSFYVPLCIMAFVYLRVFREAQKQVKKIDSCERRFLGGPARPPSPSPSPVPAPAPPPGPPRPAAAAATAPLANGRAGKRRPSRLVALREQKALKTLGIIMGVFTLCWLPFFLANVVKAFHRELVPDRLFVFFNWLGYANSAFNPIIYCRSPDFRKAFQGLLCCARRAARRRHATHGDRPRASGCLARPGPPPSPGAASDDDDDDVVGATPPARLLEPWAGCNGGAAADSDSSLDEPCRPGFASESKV
Sequence of hERG (KCNH2) (Q12809 whole entry): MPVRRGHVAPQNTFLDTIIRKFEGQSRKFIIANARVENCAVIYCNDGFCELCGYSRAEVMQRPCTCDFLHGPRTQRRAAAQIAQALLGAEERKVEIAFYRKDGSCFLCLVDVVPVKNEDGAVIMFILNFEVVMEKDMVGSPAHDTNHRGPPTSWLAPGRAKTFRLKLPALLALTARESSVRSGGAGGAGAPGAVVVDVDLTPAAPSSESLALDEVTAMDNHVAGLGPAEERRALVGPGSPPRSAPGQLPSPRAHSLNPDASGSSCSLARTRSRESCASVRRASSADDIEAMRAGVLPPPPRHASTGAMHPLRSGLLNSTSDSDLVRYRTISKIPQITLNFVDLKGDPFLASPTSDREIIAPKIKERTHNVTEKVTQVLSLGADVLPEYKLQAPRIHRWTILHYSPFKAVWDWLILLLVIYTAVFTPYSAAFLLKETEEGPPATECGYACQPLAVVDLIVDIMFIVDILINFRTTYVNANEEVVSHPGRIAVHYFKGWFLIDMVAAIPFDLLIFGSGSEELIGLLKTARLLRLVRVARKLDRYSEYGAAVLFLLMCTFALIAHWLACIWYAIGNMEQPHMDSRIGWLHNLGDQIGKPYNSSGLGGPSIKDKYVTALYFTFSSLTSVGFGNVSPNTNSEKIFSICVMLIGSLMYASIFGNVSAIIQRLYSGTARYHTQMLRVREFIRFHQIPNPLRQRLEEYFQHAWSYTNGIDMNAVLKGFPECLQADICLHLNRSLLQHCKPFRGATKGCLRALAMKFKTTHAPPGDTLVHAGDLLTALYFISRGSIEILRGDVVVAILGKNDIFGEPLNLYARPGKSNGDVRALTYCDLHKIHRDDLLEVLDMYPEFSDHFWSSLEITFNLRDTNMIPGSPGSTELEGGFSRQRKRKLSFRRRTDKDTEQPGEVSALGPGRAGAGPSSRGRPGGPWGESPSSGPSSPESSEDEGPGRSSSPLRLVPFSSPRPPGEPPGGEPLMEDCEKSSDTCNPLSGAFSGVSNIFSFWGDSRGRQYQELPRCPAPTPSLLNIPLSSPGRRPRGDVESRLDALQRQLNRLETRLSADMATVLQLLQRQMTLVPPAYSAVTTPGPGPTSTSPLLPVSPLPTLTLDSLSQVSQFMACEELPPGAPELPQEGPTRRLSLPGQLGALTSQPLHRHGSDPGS

Take `CCOc1ccc(Nc2ccc(CCNC[C@H](O)c3ccc(O)c4[nH]c(=O)ccc34)cc2)cc1`: in series [1], the outcome was inactive. Besides, the EC50 was 2 nM in series [2] and 0.251 nM in [3]. Also, the Ratio Ki in series [4] is 72. Besides, in series [5], the Ki is 12.6 nM.

Consider `CS(=O)(=O)N1CCN(CCOc2ccc(Nc3ccc(CCNC[C@H](O)c4ccc(O)c5[nH]c(=O)ccc45)cc3)cc2)CC1`, for which the EC50 in series [6] is 31.6 nM; in [2] it was 6.31 nM; in series [3], 0.631 nM; in series [7], 7.94 nM. The Ratio Ki in series [4] was determined as 30. In addition, the Ki in series [5] is 31.6 nM.

Turning to `COc1ccc(Nc2ccc(CCNC[C@H](O)c3ccc(O)c4[nH]c(=O)ccc34)cc2)cc1-c1ccccc1CN`, the EC50 was 6.31 nM in [6], 0.794 nM in series [2], 0.126 nM in series [3] and 2.51 nM in series [7]. Also, the Ratio Ki in series [4] is 20. Further, the Ki in series [5] was 3.16 nM.

Take `O=c1ccc2c([C@@H](O)CNCCc3ccc(Nc4ccc(OCCN5CCOCC5)cc4)cc3)ccc(O)c2[nH]1`: the EC50 is 50.1 nM in series [6], 3.16 nM in series [2], 0.316 nM in series [3] and 12.6 nM in [7]. The Ratio Ki in [4] is 41. Besides, the Ki in series [5] was 20 nM.

Regarding `COc1ccc(Nc2ccc(CCNC[C@H](O)c3ccc(O)c4[nH]c(=O)ccc34)cc2)cc1-c1ccccc1`, in [8], the result was Active. Moreover, the Ratio Ki in [4] was determined as 115. This compound gave a Ki in series [5] of 6.31 nM.

Regarding `O=CNc1cc([C@@H](O)CNCCc2ccc(NC[C@H](O)c3ccccc3)cc2)ccc1O` [MILVETEROL], in series [6], the EC50 was 39.8 nM. The Ratio Ki in [4] stood at 2910.

With `NCCCCOc1ccc(Nc2ccc(CCNC[C@H](O)c3ccc(O)c4[nH]c(=O)ccc34)cc2)cc1`, the EC50 in series [6] was 39.8 nM; in series [2] it was 0.631 nM; in series [3], 0.126 nM; in [7], 7.94 nM. Further, the Ratio Ki in series [4] turned out to be 85. The affinity in series [5] corresponds to a Ki of 5.01 nM.

As to `COc1ccc(Nc2ccc(CCNC[C@H](O)c3ccc(O)c4[nH]c(=O)ccc34)cc2)cc1-c1ccc(CN)cc1`, the result in series [8] was Active. Besides, the EC50 in series [6] is 10 nM; in series [2], 0.501 nM; in [3], 0.1 nM; in series [7] it was 2.51 nM. Besides, the Ratio Ki in series [4] was 101. In [5], this compound showed a Ki of 1.26 nM.

With `NCCOc1ccc(Nc2ccc(CCNC[C@H](O)c3ccc(O)c4[nH]c(=O)ccc34)cc2)cc1`, the EC50 in series [6] is 39.8 nM; in [2], 0.501 nM; in series [3], 0.1 nM; in series [7], 7.94 nM. The Ratio Ki in series [4] was 64. In series [5], this compound gave a Ki of 6.31 nM.

On to `CC(C)(N)COc1ccc(Nc2ccc(CCNC[C@H](O)c3ccc(O)c4[nH]c(=O)ccc34)cc2)cc1`, for which the Activity entry in [1] was “Dose-dependent effect”. Also, in series [9], the result was Active. Moreover, the clearance in series [10] is 40 mL/min/kg; in [13], 6.67 mL/min/kg. Moreover, in [11], the inhibition result was “Active”. Further, the EC50 in series [6] was 63.1 nM; in [2], 1 nM; in series [3], 0.0794 nM; in series [7], 6.31 nM. The Ki in series [12] was 631 nM; in [5], 6.31 nM. Besides, the bioavailability in [14] came out at 5%; in [16] it was 1%. Further, the Ratio Ki in series [4] turned out to be 64. This compound also had an inhibition at 0.04 µM in series [15] of 7%.

As to `NCCCOc1ccc(Nc2ccc(CCNC[C@H](O)c3ccc(O)c4[nH]c(=O)ccc34)cc2)cc1`, the EC50 in series [6] was 39.8 nM; in series [2], 0.631 nM; in [3], 0.158 nM; in [7], 7.94 nM. In addition, the Ratio Ki in series [4] is 95. In series [5], this compound gave a Ki of 5.01 nM.

With `O=c1ccc2c([C@@H](O)CNCCc3ccc(Nc4ccc(OCCN5CCNCC5)cc4)cc3)ccc(O)c2[nH]1`, the EC50 is 39.8 nM in [6], 1.58 nM in series [2], 0.126 nM in [3] and 10 nM in series [7]. Besides, the pKa in [17] was 9.1. Moreover, in series [4], the Ratio Ki was 116. Besides, in [5], the Ki is 10 nM.

For `CC(C)(C)OC(=O)NCCOc1ccc(Nc2ccc(CCNC[C@H](O)c3ccc(O)c4[nH]c(=O)ccc34)cc2)cc1`, the EC50 is 12.6 nM in [6], 2.51 nM in series [2], 0.501 nM in series [3] and 12.6 nM in [7]. In addition, in series [4], the Ratio Ki was 26. In addition, the Ki in [5] was 20 nM.

Consider `COc1ccc(Nc2ccc(CCNC[C@H](O)c3ccc(O)c4[nH]c(=O)ccc34)cc2)cc1-c1cccc(CN)c1`, for which the result in series [8] was Active. In addition, the concentration for a half-maximal effect (EC50) in series [6] was 25.1 nM; in series [2] it was 0.316 nM; in series [3], 0.0794 nM; in series [7], 3.98 nM. Moreover, the Ratio Ki in [4] turned out to be 146. Besides, the Ki in [5] was 1.58 nM.

With `NCCOCCOc1ccc(Nc2ccc(CCNC[C@H](O)c3ccc(O)c4[nH]c(=O)ccc34)cc2)cc1`, the EC50 in [6] is 39.8 nM; in series [2], 0.631 nM; in series [3], 0.158 nM; in [7] it was 7.94 nM. Moreover, in series [4], the Ratio Ki was determined as 95. Moreover, the affinity in series [5], expressed as Ki, was 6.31 nM.

Take `CC(C)(N)COc1ccc(Nc2ccc(CCNC[C@H](O)c3ccc(O)c(NC=O)c3)cc2)cc1`: the EC50 in series [6] is 39.8 nM; in series [2], 3.16 nM; in series [3], 0.251 nM; in series [7] it was 6.31 nM. In addition, the Ratio Ki in series [4] came to 94. Further, in [5], the inhibition constant Ki was 25.1 nM.

Take `O=C(NCCOc1ccc(Nc2ccc(CCNC[C@H](O)c3ccc(O)c4[nH]c(=O)ccc34)cc2)cc1)c1ccccc1`: the EC50 in series [6] is 12.6 nM; in series [2], 1.58 nM; in series [3], 0.501 nM; in [7], 2 nM. In addition, the Ratio Ki in series [4] is 13. In series [5], this compound showed an inhibition constant Ki of 10 nM.

In the case of `CC(C)(N)COc1ccc(Nc2ccc(CCNC[C@H](O)c3ccc(O)c4[nH]c(=O)ccc34)cc2)cc1-c1ccccc1`, the EC50 in [6] is 7.94 nM; in [2], 0.631 nM; in series [3], 0.0631 nM; in series [7] it was 1.58 nM. In series [4], the Ratio Ki amounted to 140. Besides, the Ki in series [5] is 1 nM.

The EC50 is the concentration giving half of the maximal effect. A lower EC50 goes with a more potent agent. The Ki is the equilibrium dissociation constant of an inhibitor or competing ligand from its target. A high value points to a looser hold on the target. One may read the clearance as the rate of elimination divided by the concentration. A low value points to inefficient removal. As a reminder, the inhibition is how much of the control response was suppressed. Usually bioavailability stands for the share of a dose that reaches the circulation, judged against a reference dose that is usually intravenous. Low readings indicate poor availability, high ones good availability. As a reminder, the pKa is the pH at which an ionisable group is half protonated. Higher therefore signals a weaker acid or stronger base.
